Results published in PubChem BioAssay AID686992 (Broad Institute, 2013).
The campaign covered roughly 260,000 compounds. About 960 (0.37%) were called active. What follows is part of a selection rich in actives, with near analogues and random picks from the rest. Unmarked numbers belong to inactive results.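 How the source made its calls: active means mean E-selectin-positive cell signal at least 10% of the positive control, reached in at least 60% of replicates, without over 20% cell loss; inconclusive means no rule given, readout overlaps actives, possibly toxicity-flagged; inactive means the rest, including those meeting only one limit.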

Biological target: E-selectin (Homo sapiens) (UniProt P16581)
Sequence (P16581 whole entry, looked up): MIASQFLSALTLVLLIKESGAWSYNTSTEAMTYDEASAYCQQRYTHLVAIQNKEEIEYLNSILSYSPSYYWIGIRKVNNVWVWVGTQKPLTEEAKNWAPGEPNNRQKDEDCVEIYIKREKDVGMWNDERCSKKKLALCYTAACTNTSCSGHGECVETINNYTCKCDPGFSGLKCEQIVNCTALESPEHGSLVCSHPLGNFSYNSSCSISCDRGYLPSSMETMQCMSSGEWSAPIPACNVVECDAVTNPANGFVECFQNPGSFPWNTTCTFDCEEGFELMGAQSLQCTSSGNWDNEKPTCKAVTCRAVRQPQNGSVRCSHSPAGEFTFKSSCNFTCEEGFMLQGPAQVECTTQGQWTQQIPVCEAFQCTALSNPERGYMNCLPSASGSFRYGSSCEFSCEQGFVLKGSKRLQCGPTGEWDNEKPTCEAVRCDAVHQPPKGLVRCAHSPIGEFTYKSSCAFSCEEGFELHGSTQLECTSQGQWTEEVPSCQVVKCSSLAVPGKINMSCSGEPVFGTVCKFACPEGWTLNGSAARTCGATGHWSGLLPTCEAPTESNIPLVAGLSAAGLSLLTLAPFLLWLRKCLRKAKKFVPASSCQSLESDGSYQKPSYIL
Experiment: inducers of endothelial E-selectin expression – imaging, HUVEC, immunofluorescence imaging, single point, primary screen (AID 686992);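 further: signal is the percent of cells scored E-selectin positive by PE staining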
Settings: at 7.58 µM, stronger effect = higher value, normalized: neutral wells 0, TNF-alpha wells 100
Method in brief: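 Assay system: HUVEC, human umbilical vein endothelial cells / Amount: 3,000 HUVEC/well / Controls: TNF-alpha positive control, DMSO neutral control / Compound dosing: single concentration / Medium: EGM-2 over gelatin coat / Evaluation: percent E-selectin-positive cells / Signal: immunofluorescence imaging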

| SMILES | activation |
| --- | --- |
| C[C@H](CO)N1C[C@H](C)[C@@H](CN(C)Cc2ccc(C(F)(F)F)cc2)Oc2ccc(NC(=O)CCN3CCOCC3)cc2C1=O | 3.76% |
| CCCCNC(=O)c1ccccc1NC(=O)C1=C(C)OCCS1 | 0.108% |
| CCCNC(=O)c1cc2c(c(-c3cccc(-c4ccc(C#N)cc4)c3)n1)[C@@H](CCO)N(C(=O)CC)C2 | 1.79% |
| COc1ccc(-c2nnc3n2CCCCC3)cc1 | 31.2% (active) |
| CC[C@@H](C)[C@H](NC(=O)CCc1c(C)c2cc3c4c(oc3c(C)c2oc1=O)CCCC4)C(=O)O | -0.004% |
| COc1ccc(CN(C)C[C@H]2Oc3ccc(NC(=O)Cn4cnnn4)cc3CC(=O)N([C@@H](C)CO)C[C@@H]2C)cc1 | 52.1% (active) |
| CCOC(=O)C1=C(C(=O)OCC)C2N(Cc3ccc(C#N)cc3)c3ccccc3[C@@]23C[C@@H](C(=O)OC)N(S(=O)(=O)c2ccc(F)cc2)C3=N1 (some centres not stated) | -0.148% |
| COc1ccc(C2=NN(C(C)=O)C(c3ccccc3)C2)cc1 (configuration not stated) | 0.176% |
| COC(=O)C1=CN(c2c(C)cc(C)cc2C)C(N)=C(C#N)C1c1cccc(F)c1 (configuration not stated) | -0.0735% |
| CNS(=O)(=O)c1ccc(NC(=O)C2CC(=O)N(c3ccc(Cl)cc3)C2)cc1 (configuration not stated) | 35.7% (active) |
| Cc1cc(C)n2c(Nc3c(C)cccc3C)c(CCc3ccccc3)nc2n1 | 0.0345% |
| C[C@H]1CN([C@@H](C)CO)C(=O)c2cccc(NC(=O)c3cnccn3)c2O[C@@H]1CN(C)Cc1ccc(Oc2ccccc2)cc1 | 0.0435% |
| COCCCn1c(-c2cccs2)nc2nc3ccccc3nc21 | 42.8% (active) |
| COC(=O)c1ccc2nc(-c3ccc(Cl)cc3)c(Cc3cccc(F)c3)n2c1 | -0.152% |
| C[C@H](CO)N1C[C@H](C)[C@@H](CN(C)Cc2ccc(C(F)(F)F)cc2)OCc2ccccc2-c2c(n(C)c3ccccc23)C1=O | -0.577% |
| Cc1ccc(C(=O)N2CCCc3ccccc32)c(Cl)c1 | -0.261% |
| CC1=C(C(=O)N(C(C)C)C(C)C)CC(CC(=O)NCCCCc2ccccc2)C(=O)N1CCC1=CCCCC1 (configuration not stated) | 1.3% |
| COC(=O)C[C@H]1CC[C@H]2[C@H](COc3ccc(NC(=O)C4CC4)cc3C(=O)N2C)O1 | -0.049% |
| Cc1ccc(S(=O)(=O)N(C)C[C@@H]2Oc3c(NC(=O)Nc4ccccc4)cccc3C(=O)N([C@H](C)CO)C[C@H]2C)cc1 | 0.069% |
| CC(Sc1ccc(S(=O)(=O)N2CCN(C)CC2)cn1)C(=O)NC1CCCC(C)C1C (configuration not stated) | -0.0545% |
| O=C(C[C@H]1CC[C@@H]2[C@H](COC[C@H](O)CN2CCC(F)(F)F)O1)NCC1CC1 | -0.0615% |
| Cc1nc(CN(C)C(=O)CC2C(=O)NCCN2Cc2ccc(F)cc2)cs1 (configuration not stated) | -0.598% |
| CCCc1ccc(S(=O)(=O)N2CCN(C(=O)c3cc(C)on3)CC2)cc1 | -0.187% |
| Cc1ccc(S(=O)(=O)N2CCN(C(=O)Cc3sc(C)nc3-c3ccc(F)cc3)CC2)c(C)c1 | 62.2% (active) |

| SMILES | activation |
| --- | --- |
| CCOc1cnc(C(=O)NNC(=O)c2ccccc2Br)o1 | 180% (active) |
| CCN(CC)c1ccc(NC(=O)CN2CCN(c3ccccn3)CC2)cc1 | 0.001% |
| CN(Cc1cccc2ncccc12)C(=O)CC1C(=O)NCCN1Cc1ccc(F)cc1 (configuration not stated) | 365% (active) |
| C[C@@H]1CN([C@@H](C)CO)C(=O)Cc2cc(NC(=O)NC3CCCCC3)ccc2O[C@H]1CN(C)C(=O)Nc1ccc(C(F)(F)F)cc1 | 0.389% |
| O=C(CCCn1c(=O)c2sccc2n(CC(=O)NCC2CCCO2)c1=O)NCc1ccco1 (configuration not stated) | 8.64% |
| C[C@@H]1CCCCO[C@@H](CN(C)C(=O)CCCN(C)C)[C@H](C)CN([C@@H](C)CO)C(=O)c2cc(NC(=O)Nc3ccccc3)ccc2O1 | -0.0275% |
| O=C(c1ccccc1)N1C[C@H]2[C@@H](c3ccccc31)[C@H](CO)N2Cc1ccccc1F | 0.376% |
| COCCCNC(=O)C1CCC(CNS(=O)(=O)c2ccc(OC)cc2)CC1 (configuration not stated) | -0.0375% |
| COc1ccc2c3c([nH]c2c1)[C@@H](CO)N(C)CC31CCN(S(=O)(=O)c2ccc(C)cc2)CC1 | -0.271% |
| COC(=O)C[C@H]1CC[C@H]2[C@@H](COc3ccc(NC(=O)C4CC4)cc3C(=O)N2C)O1 | 84.9% (active) |
| C[C@@H]1CN([C@@H](C)CO)C(=O)c2cc(-c3cccc(F)c3)cnc2O[C@@H]1CN(C)Cc1ccccc1 | -0.282% |
| O=C(c1ccc(F)cc1)N1CC(=O)N2[C@@H](CO)[C@@H](c3ccc(C#Cc4ccc(F)cc4)cc3)[C@@H]2C1 | -0.811% |
| CN1C(=O)C(Br)(Br)CC1c1cccnc1 (configuration not stated) | 0.457% |
| O=C(COC(=O)CCc1c[nH]c2ccccc12)Nc1cccc(Cl)c1 | 5.9% |
| C[C@@H]1CN([C@H](C)CO)C(=O)c2cc(NC(=O)Nc3ccc4c(c3)OCO4)ccc2O[C@@H]1CN(C)Cc1ccc(C(F)(F)F)cc1 | 0.0795% |
| COc1ccc2sc(-c3ccc(N(C)C)cc3)c(-c3ccc4cc[nH]c4c3)c2c1 | 0.675% |
| CCOCCCn1c(NN)nc2ccccc2c1=O | -0.132% |
| C[C@H](CO)N1C[C@H](C)[C@@H](CN(C)S(=O)(=O)c2ccc([N+](=O)[O-])cc2)OCc2ccccc2-c2c(n(C)c3ccccc23)C1=O | 0.251% |
| Cc1[nH]nc2c1C(c1ccc(Br)cc1)NC2=O (configuration not stated) | -0.228% |
| C[C@H]1CN([C@@H](C)CO)C(=O)c2cccc(NC(=O)Nc3ccc(C(F)(F)F)cc3)c2O[C@H]1CN(C)C(=O)NC1CCCCC1 | -0.0925% |
| O=C(c1ccco1)N1CCN(C(=S)Nc2cc(F)cc(F)c2)CC1 | -1.13% |
| COc1ccc(S(=O)(=O)N(C)C[C@H]2Oc3ccc(NC(=O)Nc4c(C)noc4C)cc3CC(=O)N([C@@H](C)CO)C[C@H]2C)cc1 | -4.24% |
| COC(=O)C[C@H]1CC[C@@H](NC(=O)c2ccccc2)[C@@H](CO)O1 | -0.322% |
